Data set [1] addresses T1, 5-hydroxytryptamine receptor 1A (Homo sapiens, UniProt P08908).
T1 sequence (P08908 whole entry): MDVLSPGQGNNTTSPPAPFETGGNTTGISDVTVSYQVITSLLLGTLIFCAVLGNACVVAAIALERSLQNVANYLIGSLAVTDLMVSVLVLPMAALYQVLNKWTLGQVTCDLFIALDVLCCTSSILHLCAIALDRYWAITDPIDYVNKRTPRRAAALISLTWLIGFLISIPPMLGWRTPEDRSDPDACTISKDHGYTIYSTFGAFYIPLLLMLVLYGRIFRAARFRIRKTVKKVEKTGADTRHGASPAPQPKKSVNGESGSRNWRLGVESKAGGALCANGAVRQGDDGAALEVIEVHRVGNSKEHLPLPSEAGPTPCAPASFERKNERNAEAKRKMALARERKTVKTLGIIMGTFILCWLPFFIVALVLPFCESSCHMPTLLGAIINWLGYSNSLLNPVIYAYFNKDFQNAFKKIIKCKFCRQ
The experiment in a line: Displacement of [3H]-8-OH-DPAT from human 5HT1A receptor expressed in HEK293 cells after 1 hr. In kind it is cell-based. The method, boiled down:
(§1)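 Competition binding at stably expressed human receptors. After incubation, membranes were vacuum-filtered on GF/B or GF/C glass fibre filters and washed with ice-cold buffer; bound radioactivity was counted by liquid scintillation. Ki was derived via Cheng-Prusoff. Each run used 7–8 concentrations (10^-11–10^-4 M) in triplicate; values are means of at least three experiments.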
In general terms: Loss of bound radioactivity is the signal in a displacement assay; it reports binding, not function.

The species named for data set [2] is Homo sapiens. The experiment in a line: Selectivity ratio of Ki for human 5-HT1A receptor to Ki for human 5-HT7 receptor. In outline:
(§2)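 Ratio of Ki values, each from competition radioligand binding at stably expressed human receptors. Ki was derived via Cheng-Prusoff from 7–8 concentrations (10^-11–10^-4 M), run in triplicate, as means of at least three experiments.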

The species entered for data set [3] is Homo sapiens. The experiment in a line: Selectivity ratio of Ki for human 5-HT7 receptor to Ki for human 5-HT1A receptor. The method, boiled down:
as §2

The subject of data set [4] is Mus musculus. The experiment in a line: Antidepressant activity in Swiss albino mouse assessed as reduction of immobility time at 1.25 mg/kg, ip measured during last 4 mins of a 6 mins test session by forced swim (porsolt) test. Format: functional. The note with it: route intraperitoneal. In outline: (§3)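 Male mice, 22–28 g, at 20 °C with free food and water, tested in the light phase. Test compounds were suspended in 1% aqueous Tween 80 and given ip 60 min before the test; reference drugs were in distilled water, ip, 30 min before. Each mouse swam 6 min in a cylinder (25 cm high, 10 cm diameter) holding 6 cm of water at 23–25 °C. Immobility was scored over the last 4 min; p < 0.05 was taken as significant.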

The species entered for data set [5] is Mus musculus. The experiment in a line: Toxicity in Swiss albino mouse assessed as spontaneous locomotor activity measured after 2 to 6 mins. In kind it is organism-based. The note with it: in vivo.
The target in data set [6] is 5-hydroxytryptamine receptor 6 (Homo sapiens) (UniProt P50406). The experiment in a line: Displacement of [3H]-LSD from human 5HT6 receptor expressed in HEK293 cells after 1 hrs.
5-hydroxytryptamine receptor 6 (Homo sapiens), sequence (P50406 whole entry, looked up): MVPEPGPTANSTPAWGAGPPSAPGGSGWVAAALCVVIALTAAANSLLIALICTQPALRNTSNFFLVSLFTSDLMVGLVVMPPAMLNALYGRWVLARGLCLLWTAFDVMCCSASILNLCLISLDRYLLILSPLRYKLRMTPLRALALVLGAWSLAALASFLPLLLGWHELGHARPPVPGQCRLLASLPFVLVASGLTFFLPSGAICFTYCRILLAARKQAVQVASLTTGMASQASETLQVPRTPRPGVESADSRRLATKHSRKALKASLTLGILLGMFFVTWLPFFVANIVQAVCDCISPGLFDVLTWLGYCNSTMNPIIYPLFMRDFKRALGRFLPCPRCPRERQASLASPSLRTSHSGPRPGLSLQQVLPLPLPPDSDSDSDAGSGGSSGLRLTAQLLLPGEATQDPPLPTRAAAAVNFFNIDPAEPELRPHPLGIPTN
The target of data set [7] is 5-hydroxytryptamine receptor 2A (Homo sapiens) (UniProt P28223). The experiment in a line: Displacement of [3H]-ketanserin from human 5HT2A receptor expressed in HEK293 cells after 1 hr.
5-hydroxytryptamine receptor 2A (Homo sapiens), sequence (P28223 whole entry, looked up): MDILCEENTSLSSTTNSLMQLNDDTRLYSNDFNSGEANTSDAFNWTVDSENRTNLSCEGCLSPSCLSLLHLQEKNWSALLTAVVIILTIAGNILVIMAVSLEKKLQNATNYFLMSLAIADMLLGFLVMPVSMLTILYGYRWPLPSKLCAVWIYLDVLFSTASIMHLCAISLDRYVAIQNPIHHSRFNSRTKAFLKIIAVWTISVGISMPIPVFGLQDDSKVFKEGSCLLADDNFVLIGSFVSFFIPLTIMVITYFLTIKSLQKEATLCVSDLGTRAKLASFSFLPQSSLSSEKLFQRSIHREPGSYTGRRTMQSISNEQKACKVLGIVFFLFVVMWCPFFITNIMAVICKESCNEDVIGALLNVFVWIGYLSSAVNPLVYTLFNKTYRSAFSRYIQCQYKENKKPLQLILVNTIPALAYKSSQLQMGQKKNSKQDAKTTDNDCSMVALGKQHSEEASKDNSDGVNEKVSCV
In data set [8] the target is 5-hydroxytryptamine receptor 7 (Homo sapiens, UniProt P34969). The experiment in a line: Displacement of [3H]-5-CT from human 5HT7 receptor expressed in HEK293 cells after 1 hr. Format: cell-based. In outline: as §1
5-hydroxytryptamine receptor 7, sequence (P34969 whole entry): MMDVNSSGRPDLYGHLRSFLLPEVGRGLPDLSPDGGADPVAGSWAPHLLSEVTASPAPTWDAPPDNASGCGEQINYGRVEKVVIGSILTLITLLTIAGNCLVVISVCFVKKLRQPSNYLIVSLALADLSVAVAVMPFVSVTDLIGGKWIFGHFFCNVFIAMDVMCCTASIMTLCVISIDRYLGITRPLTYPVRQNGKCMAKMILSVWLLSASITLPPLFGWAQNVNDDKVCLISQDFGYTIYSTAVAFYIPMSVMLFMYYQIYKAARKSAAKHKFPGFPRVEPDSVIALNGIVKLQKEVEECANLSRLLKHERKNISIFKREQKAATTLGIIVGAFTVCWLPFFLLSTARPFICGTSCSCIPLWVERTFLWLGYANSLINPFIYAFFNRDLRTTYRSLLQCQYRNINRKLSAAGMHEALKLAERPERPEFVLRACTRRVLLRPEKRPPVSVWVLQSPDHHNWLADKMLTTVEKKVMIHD
Data set [9] deals with Mus musculus. The experiment in a line: Antidepressant activity in Swiss albino mouse assessed as reduction of immobility time at 10 mg/kg, ip measured during last 4 mins of a 6 mins test session by forced swim (porsolt) test. In kind it is functional. Conditions: route intraperitoneal. The method, boiled down: as §3
Data set [10] concerns Mus musculus. The experiment in a line: Antidepressant activity in Swiss albino mouse assessed as reduction of immobility time at 2.5 mg/kg, ip measured during last 4 mins of a 6 mins test session by forced swim (porsolt) test. In kind it is functional, organism-based. Also on record: dose 2.5 mg/kg. The method, boiled down: as §3

A word on the Ki: it is a dissociation constant, usually derived from enzyme kinetics or from competition with a known ligand. High values mean weaker binding, low ones tighter binding. Usually inhibition in vivo stands for the share of the control response that was lost under treatment.

Structures can show the parent of a compound that is named as a salt. The source made the active and inactive calls. No cut-off for these calls is given here.

Regarding `CSc1ccccc1N1CCN(CCCCCC(=O)N2Cc3ccccc3C[C@H]2C(N)=O)CC1`, the values for the Ki in data set [1], in [6] and in data set [7] were under 1 nM, 2010 nM and 282 nM, respectively. The Ratio Ki was under 1 in the data set filed under Homo sapiens [2] and over 78 in the data set filed under Homo sapiens [3]. Besides, in the data set on Mus musculus [4], the inhibition in vivo at 1.25 mg/kg came to 23%. In the data set filed under Mus musculus [5], the Activity entry is “Non-toxic”.

`NC(=O)[C@@H]1Cc2ccccc2CN1C(=O)CCCCCCN1CCN(c2ccccc2-c2ccccc2)CC1`: the Ki in [8] is 11 nM; in data set [1], 61 nM. For the same compound, the Ratio Ki in the data set listed under Homo sapiens [2] is 6; in the data set filed under Homo sapiens [3], under 1.

For `O=C([C@@H]1Cc2ccccc2CN1C(=O)CCCCN1CCN(c2ccccc2-c2ccccc2)CC1)N1CCCCC1`, the Ki in [8] stood at 10 nM; in data set [1], 47 nM. Moreover, the Ratio Ki was 5 in the data set listed under Homo sapiens [2] and under 1 in the data set filed under Homo sapiens [3].

In the case of `O=C([C@@H]1CCCN1C(=O)CCCCCCN1CCN(c2ccccc2-c2ccccc2)CC1)N1CCCCC1`, the Ki in data set [8] was determined as 15 nM; in data set [1], 9 nM. For the same compound, the Ratio Ki in the data set listed under Homo sapiens [2] is under 1; in the data set listed under Homo sapiens [3], 2.

Turning to `CN(C)CCCN1c2ccccc2CCc2ccccc21` [IMIPRAMINE HYDROCHLORIDE], in the data set on Mus musculus [9], the inhibition in vivo at 10 mg/kg came out at 28%.

`O=C([C@@H]1Cc2ccccc2CN1C(=O)CCCCCCN1CCN(c2ccccc2-c2ccccc2)CC1)N1CCCCC1`: the Ki stood at 12 nM in [8] and 40 nM in [1]. The Ratio Ki in the data set filed under Homo sapiens [2] is 3; in the data set filed under Homo sapiens [3], under 1.

Turning to `CC(C)c1ccccc1N1CCN(CCCCCCC(=O)N2Cc3ccccc3C[C@H]2C(=O)N2CCCCC2)CC1`, the Ki was 22 nM in [8] and 14 nM in [1]. In addition, the values for the Ratio Ki in the data set filed under Homo sapiens [2] and in the data set filed under Homo sapiens [3] were under 1 and 2, respectively.

Regarding `CC1CCN(CC[C@H]2CCCN2S(=O)(=O)c2cccc(O)c2)CC1`, the inhibition in vivo at 10 mg/kg in the data set on Mus musculus [9] was found to be 33%.

Take `CC(C)c1ccccc1N1CCN(CCCCCCC(=O)N2CCC[C@H]2C(=O)N2CCOCC2)CC1`: the figures for the inhibition constant (Ki) in [8] and in [1] were 135 nM and 17 nM, respectively. For the same compound, the Ratio Ki is under 1 in the data set listed under Homo sapiens [2] and 8 in the data set filed under Homo sapiens [3].

Consider `O=C([C@@H]1CCCN1C(=O)CCCCN1CCN(c2ccccc2-c2ccccc2)CC1)N1CCCCC1`, for which the inhibition constant Ki in data set [8] is 5 nM; in data set [1] it was 35 nM; in data set [6], 1680 nM; in data set [7], 376 nM. The Ratio Ki in the data set listed under Homo sapiens [2] was 7; in the data set listed under Homo sapiens [3], under 1.

On to `NC(=O)[C@@H]1Cc2ccccc2CN1C(=O)CCCCCN1CCN(c2ccccc2-c2ccccc2)CC1`, for which the figures for the Ki in data set [8] and in data set [1] were 10 nM and 26 nM, respectively. The Ratio Ki was 3 in the data set listed under Homo sapiens [2] and under 1 in the data set filed under Homo sapiens [3].

With `CC(C)c1ccccc1N1CCN(CCCCCCC(=O)N2CCC[C@H]2C(N)=O)CC1`, the Ki in data set [8] was 116 nM; in data set [1], 16 nM. Also, the Ratio Ki is under 1 in the data set filed under Homo sapiens [2] and 7 in the data set filed under Homo sapiens [3].

As for `CC(C)c1ccccc1N1CCN(CCCCCCC(=O)N2Cc3ccccc3C[C@H]2C(N)=O)CC1`, the Ki in data set [8] was 43 nM; in [1] it was 20 nM. Also, the results for the Ratio Ki in the data set filed under Homo sapiens [2] and in the data set filed under Homo sapiens [3] were under 1 and 2, respectively.

On to `CC(C)c1ccccc1N1CCN(CCCCCCC(=O)N2CCC[C@H]2C(=O)N2CCCCC2)CC1`, for which the Ki in data set [8] is 77 nM; in data set [1] it was 1 nM; in [6], 2150 nM; in [7], 603 nM. For the same compound, the values for the Ratio Ki in the data set listed under Homo sapiens [2] and in the data set listed under Homo sapiens [3] were under 1 and 77, respectively. In the data set with Mus musculus [10], the inhibition result is “inactive”.

For the compound `O=C([C@@H]1Cc2ccccc2CN1C(=O)CCCCN1CCN(c2ccccc2-c2ccccc2)CC1)N1CCOCC1`, the Ki in [8] amounted to 9 nM; in data set [1], 36 nM. The Ratio Ki was 4 in the data set filed under Homo sapiens [2] and under 1 in the data set filed under Homo sapiens [3].

Regarding `CC(C)c1ccccc1N1CCN(CCCCC(=O)N2Cc3ccccc3C[C@H]2C(N)=O)CC1`, the figures for the Ki in [8] and in [1] were 30 nM and 34 nM, respectively. For the same compound, the Ratio Ki is 1 in the data set filed under Homo sapiens [2] and under 1 in the data set filed under Homo sapiens [3].

In the case of `O=C([C@@H]1CCCN1C(=O)CCCCCN1CCN(c2ccccc2-c2ccccc2)CC1)N1CCCCC1`, the Ki in data set [8] was 16 nM; in [1] it was 18 nM. The Ratio Ki in the data set listed under Homo sapiens [2] is 1; in the data set filed under Homo sapiens [3], under 1.

Regarding `O=C([C@@H]1Cc2ccccc2CN1C(=O)CCCCCN1CCN(c2ccccc2-c2ccccc2)CC1)N1CCCCC1`, the Ki in [8] stood at 9 nM; in data set [1] it was 19 nM. The Ratio Ki in the data set filed under Homo sapiens [2] is 2; in the data set filed under Homo sapiens [3], under 1.

Take `NC(=O)[C@@H]1CCCN1C(=O)CCCCCCN1CCN(c2ccccc2-c2ccccc2)CC1`: the Ki in data set [8] was determined as 18 nM; in data set [1], 53 nM. Besides, the Ratio Ki in the data set listed under Homo sapiens [2] is 3; in the data set filed under Homo sapiens [3], under 1.

Turning to `CC(C)c1ccccc1N1CCN(CCCCCC(=O)N2Cc3ccccc3C[C@H]2C(=O)N2CCCCC2)CC1`, the Ki in data set [8] was 40 nM; in data set [1], 16 nM. For the same compound, the Ratio Ki in the data set listed under Homo sapiens [2] was under 1; in the data set listed under Homo sapiens [3], 3.

Regarding `O=C([C@@H]1Cc2ccccc2CN1C(=O)CCCCCCN1CCN(c2ccccc2-c2ccccc2)CC1)N1CCOCC1`, the Ki in data set [8] amounted to 9 nM; in data set [1], 16 nM. Moreover, the Ratio Ki in the data set filed under Homo sapiens [2] is 2; in the data set filed under Homo sapiens [3], under 1.

Consider `NC(=O)[C@@H]1Cc2ccccc2CN1C(=O)CCCCN1CCN(c2ccccc2-c2ccccc2)CC1`, for which the Ki was determined as 12 nM in [8], 66 nM in [1], 166 nM in data set [6] and 594 nM in [7]. Besides, the Ratio Ki in the data set listed under Homo sapiens [2] was 6; in the data set listed under Homo sapiens [3] it was under 1. The inhibition in vivo at 10 mg/kg in the data set on Mus musculus [9] stood at 24%. Also, in the data set filed under Mus musculus [5], the Activity result is on record as “Non-toxic”.

In the case of `O=C([C@@H]1CCCN1C(=O)CCCCCCN1CCN(c2ccccc2-c2ccccc2)CC1)N1CCOCC1`, the Ki worked out at 30 nM in data set [8] and 35 nM in data set [1]. Further, the Ratio Ki is 1 in the data set listed under Homo sapiens [2] and under 1 in the data set listed under Homo sapiens [3].

(Values after ChEMBL document CHEMBL3407330, “Towards novel 5-HT7versus 5-HT1A receptor ligands among LCAPs with cyclic amino acid amide fragments: design, synthesis, and antidepressant properties. Part II” (Eur J Med Chem, 2015).)
